Data: ChEMBL document CHEMBL4622976, “Development of pH/Glutathione-Responsive Theranostic Agents Activated by Glutathione S-Transferase π for Human Colon Cancer” (J Med Chem, 2020)
Values belong to the compound of their own block, whether it stands above or below them. Calls of active or inactive are those of the source. The calls are words filed in the database; no cut-off is given here.

How the values were obtained:
HT-29 [1] = experiment: Antiproliferative activity against human HT-29 cells by MTT assay; type: functional, cell-based
Summary of the method: (§1)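 MTT assay. Cells were grown in DMEM/RPMI 1640 with 10% FBS, penicillin and streptomycin at 37 °C under 5% CO2. After a PBS wash, cells got 0.5 mg/mL MTT for 3 h at 37 °C. Formazan was dissolved in DMSO and absorbance read at 570 nm. Inhibition was expressed as a percentage and IC50 calculated. Means ± SD come from three separate experiments.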

HepG2 = experiment: Antiproliferative activity against human HepG2 cells by MTT assay; type: functional, cell-based; summary of the method: as §1
[2] = Antiproliferative activity against rat 9L-2 cells by MTT assay; type: functional, cell-based; summary of the method: as §1
[3] = Cytotoxicity against human CCD-841 cells by MTT assay; type: cell-based; summary of the method: as §1
HT-29 [4] = experiment: Induction of apoptosis in human HT-29 cells at 10 uM incubated for 72 hrs by FITC-AnnexinV/PI staining based flow cytometry relative to control; type: functional
Summary of the method: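 HT29 cells cultured 12 h, then exposed to compound or vehicle for 72 h. Harvested cells stained with Annexin V plus a viability dye for 15 min at 37 °C. Percentage of apoptotic cells determined by flow cytometry; means ± SD from three separate experiments, compared with control.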

HT-29 [5] = experiment: Induction of apoptosis in human HT-29 cells assessed as increase in Bax protein level at 10 uM incubated for 72 hrs by Western blot analysis; type: functional, cell-based
Summary of the method: (§2)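 HT29 cells (1.5 × 10^5/mL) treated 72 h with compound or vehicle. Lysates loaded at 0.05 mg/lane on 12% SDS-PAGE, transferred to nitrocellulose, blocked in 5% non-fat milk. Probed with antibodies to Bax, Bcl-2, cleaved caspase-3, cleaved PARP, LC3, p62 and beclin-1. Bands quantified relative to β-actin; three independent assays, means ± SD.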

HT-29 [6] = experiment: Induction of apoptosis in human HT-29 cells assessed as reduction in Bcl2 protein level at 10 uM incubated for 72 hrs by Western blot analysis; type: functional, cell-based; summary of the method: as §2
HT-29 [7] = experiment: Induction of apoptosis in human HT-29 cells assessed as increase in cleaved PARP protein level at 10 uM incubated for 72 hrs by Western blot analysis; type: functional, cell-based; summary of the method: as §2
HT-29 [8] = experiment: Induction of apoptosis in human HT-29 cells assessed as increase in cleaved caspase-3 protein level at 10 uM incubated for 72 hrs by Western blot analysis; type: functional, cell-based; summary of the method: as §2
HT-29 [9] = experiment: Induction of autophagy in human HT-29 cells assessed as increase in LC3-II protein level at 10 uM incubated for 72 hrs by Western blot analysis; type: functional, cell-based; summary of the method: as §2
HT-29 [10] = experiment: Induction of autophagy in human HT-29 cells assessed as increase in Beclin-1 protein level at 10 uM incubated for 72 hrs by Western blot analysis; type: functional, cell-based; summary of the method: as §2
HT-29 [11] = experiment: Induction of autophagy in human HT-29 cells assessed as reduction in p62 protein level at 10 uM incubated for 72 hrs by Western blot analysis; type: functional, cell-based; summary of the method: as §2
HT-29 [12] = experiment: Antitumor activity against human HT-29 cells xenografted in nude BALB/c mouse assessed as reduction in tumor volume at 40 mg/kg, ip dosed every day for 21 days; type: functional, organism-based
HT-29 [13] = experiment: Antitumor activity against human HT-29 cells xenografted in nude BALB/c mouse assessed as tumor weight level at 40 mg/kg, ip dosed every day for 21 days (reference value: 1.49 +/- 0.27 g); type: functional
HT-29 [14] = experiment: Induction of apoptosis in human HT-29 cells at 2.5 uM incubated for 72 hrs by FITC-AnnexinV/PI staining based flow cytometry relative to control; type: functional
Summary of the method: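 HT29 cells were cultured 12 h, then exposed to compound (0.4, 1.0, 2.5 µM) or vehicle for 72 h. Harvested cells were stained with Annexin V and PI, and apoptotic cell percentages measured by flow cytometry. Means ± SD come from three separate experiments.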

HT-29 [15] = experiment: Induction of apoptosis in human HT-29 cells assessed as increase in Bax protein level at 2.5 uM incubated for 72 hrs by Western blot analysis; type: functional, cell-based
Summary of the method: (§3)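 HT29 cells (1.5×10^5/mL) were treated for 72 h and lysed. Lysate (0.05 mg/lane) was run on 12% SDS-PAGE and transferred to nitrocellulose. After blocking in 5% non-fat milk, blots were probed for Bax, Bcl-2, cleaved caspase-3, cleaved PARP, LC3, p62 and beclin-1. Levels were normalised to β-actin, and means ± SD taken from three independent assays.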

HT-29 [16] = experiment: Induction of apoptosis in human HT-29 cells assessed as reduction in Bcl2 protein level at 2.5 uM incubated for 72 hrs by Western blot analysis; type: functional, cell-based; summary of the method: as §3
HT-29 [17] = experiment: Induction of apoptosis in human HT-29 cells assessed as increase in cleaved PARP protein level at 2.5 uM incubated for 72 hrs by Western blot analysis; type: functional, cell-based; summary of the method: as §3
HT-29 [18] = experiment: Induction of apoptosis in human HT-29 cells assessed as increase in cleaved caspase-3 protein level at 2.5 uM incubated for 72 hrs by Western blot analysis; type: functional, cell-based; summary of the method: as §3
HT-29 [19] = experiment: Induction of autophagy in human HT-29 cells assessed as increase in LC3-II protein level at 2.5 uM incubated for 72 hrs by Western blot analysis; type: functional, cell-based; summary of the method: as §3
HT-29 [20] = experiment: Induction of autophagy in human HT-29 cells assessed as increase in Beclin-1 protein level at 2.5 uM incubated for 72 hrs by Western blot analysis; type: functional, cell-based; summary of the method: as §3
HT-29 [21] = experiment: Induction of autophagy in human HT-29 cells assessed as reduction in p62 protein level at 2.5 uM incubated for 72 hrs by Western blot analysis; type: functional, cell-based
Summary of the method: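 HT29 cells (1.5×10^5/mL) exposed to compound or vehicle for 72 h, then lysed. Lysates (0.05 mg/lane) run on 12% SDS-PAGE, transferred to nitrocellulose, blocked with 5% non-fat milk and probed for LC3, p62, beclin-1 and β-actin. Bands quantified relative to β-actin, with LC3-II/LC3-I ratio also calculated; means ± SD from three independent assays.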

[22] = Dissociation constant, pKa of the compound; type: physicochemical

SMILES: COc1ccc2c(c1)[nH]c1c(C)nccc12 [HARMINE]
IC50 (HT-29 [1]): 41.8 µM
IC50 (HepG2): 49.6 µM
IC50 [2]: 47.8 µM
IC50 [3]: > 50 µM
Activity (HT-29 [4]): 20.9%
Activity (HT-29 [5]): Active
Activity (HT-29 [6]): Active
Activity (HT-29 [7]): Active
Activity (HT-29 [8]): Active
Activity (HT-29 [9]): Active
Activity (HT-29 [10]): Active
Activity (HT-29 [11]): Active

IC50 (HT-29 [1]): 4.37 µM
IC50 (HepG2): 5.93 µM
SMILES: C/C=C/C(=O)OCC1=CCCCC1=O
IC50 [2]: 7.79 µM
IC50 [3]: 7.83 µM
Activity (HT-29 [12]): Active
Activity (HT-29 [13]): 0.81 g
Activity (HT-29 [14]): 28.8%
Activity (HT-29 [15]): Active
Activity (HT-29 [16]): Active
Activity (HT-29 [17]): Active
Activity (HT-29 [18]): Active
Activity (HT-29 [19]): Active
Activity (HT-29 [20]): Active
Activity (HT-29 [21]): Active

IC50 (HT-29 [1]): 13.5 µM
IC50 (HepG2): 17.1 µM
SMILES: COc1cc(-c2nc(N)cc3c2[nH]c2ccccc23)cc(OC)c1OC

pKa [22]: 5.3
IC50 (HT-29 [1]): 1.45 µM
IC50 (HepG2): 2.69 µM
SMILES: COc1cc(-c2nc(N(C(=O)OCC3=CCCCC3=O)C(=O)OCC3=CCCCC3=O)cc3c2[nH]c2ccccc23)cc(OC)c1OC
IC50 [2]: 4.85 µM
IC50 [3]: 28.1 µM
